The source of these data is ChEMBL document CHEMBL3244352, “Synthesis and analgesic activity of some spiro[dibenz[b,f]oxepin-10,4'-piperidine] derivatives” (J Med Chem, 1979).

For series [1], the species on record is Mus musculus. The experiment in a line: animal or person. The note with it: CD-1 Charles River, sc. In kind it is functional.
For series [2], the system named is Mus musculus. Put plainly: Analgesic activity in CD-1 Charles River mouse at 25 mg/kg, sc measured for 15 to 60 mins by tail flick test relative to control. It is filed as functional. The settings on record: route subcutaneous. The essentials: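 Male CD-1 mice, ten per group, were restrained and given an intense light-beam stimulus, and tail-flick latency was recorded. Two baseline readings were taken. Mice were excluded if their readings differed by more than 1 s or if including them would widen the group spread beyond 3 s. A cutoff was set from the baselines. Drug was given sc (vehicle 10 mL/kg), and mice were tested at 15, 30, 45 and 60 min. Responses beyond the cutoff counted as analgesia, reported as percent.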

Series [3] concerns Mus musculus. The experiment in a line: Analgesic activity in po dosed CD-1 Charles River mouse assessed as inhibition of phenyl-p-benzoquinine-induced writhing administered 15 to 90 mins prior to phenyl-p-benzoquinine challenge measured after 5 mins. In kind it is functional.
In series [4] the test system is Mus musculus. The experiment in a line: Potency index, ratio of propoxyphene ED50 to compound ED50 for inhibition of phenyl-p-benzoquinine-induced writhing in po dosed CD-1 Charles River mouse. In kind it is functional. The essentials:
(§1)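 Writhing ED50s came from male CD-1 mice, ten per dose, tested at peak time after sc or po dosing, with four doses plus a vehicle control (water with Tween 80) in randomized order. Writhes were counted for 10 min, beginning 5 min after 0.125% phenyl-p-benzoquinone. ED50 was estimated by linear regression of percent inhibition, and ratios were formed from these ED50s.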

Series [5] deals with Mus musculus. The experiment in a line: Ratio of ED50 for inhibition of phenyl-p-benzoquinine-induced writhing in po dosed CD-1 Charles River mouse to ED50 for inhibition of phenyl-p-benzoquinine-induced writhing in sc dosed CD-1 Charles River mouse. It is filed as functional. An outline of the steps: as §1
The subject of series [6] is Mus musculus. Put plainly: Potency index, ratio of propoxyphene ED50 to compound ED50 for inhibition of phenyl-p-benzoquinine-induced writhing in sc dosed CD-1 Charles River mouse. In kind it is functional. The essentials: as §1
Series [7] concerns Mus musculus. Put plainly: Analgesic activity in sc dosed CD-1 Charles River mouse measured for 15 to 60 mins by tail flick test relative to control. In kind it is functional.
Series [8] relates to Mus musculus. The experiment in a line: Analgesic activity in po dosed CD-1 Charles River mouse measured for 15 to 60 mins by tail flick test relative to control. It is filed as functional.
Series [9] in a line: Ratio of ED50 for neurotoxicity in CD-1 Charles River mouse by rotarod test to ED50 for inhibition of phenyl-p-benzoquinine-induced writhing in CD-1 Charles River mouse. It is filed as toxicity, organism-based. The note with it: CD-1, mouse, in vivo; read-out: Ratio ED50.
The subject of series [10] is Mus musculus. The experiment in a line: Analgesic activity in CD-1 Charles River mouse assessed as inhibition of phenyl-p-benzoquinine-induced writhing at 25 mg/kg, po administered 15 to 90 mins prior to phenyl-p-benzoquinine challenge measured after 5 mins relative to control. It is filed as functional. The essentials:
(§2)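 Male CD-1 Charles River mice (18-24 g), five per group, were given the drug 15, 30, 60 and 90 min before an injection of 0.125% phenyl-p-benzoquinone in 5% aqueous ethanol. The vehicle was distilled water with a few drops of Tween 80. Writhes were counted for 10 min, starting 5 min after the injection, with mice held singly in beakers. The read-out was percent inhibition of writhes versus vehicle-treated mice.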

The subject of series [11] is Mus musculus. Put plainly: Analgesic activity in CD-1 Charles River mouse assessed as inhibition of phenyl-p-benzoquinine-induced writhing at 25 mg/kg, sc administered 15 to 90 mins prior to phenyl-p-benzoquinine challenge measured after 5 mins relative to control. It is filed as functional. The note with it: route subcutaneous. The essentials: as §2
For series [12], the system named is Mus musculus. Put plainly: Analgesic activity in CD-1 Charles River mouse assessed as inhibition of phenyl-p-benzoquinine-induced writhing at 5 mg/kg, po administered 15 to 90 mins prior to phenyl-p-benzoquinine challenge measured after 5 mins relative to control. It is filed as functional. An outline of the steps: as §2

SMILES strings stand for the structures.

Compound `CN1CC[C@]23c4c5ccc(O)c4O[C@H]2[C@@H](O)C=C[C@H]3[C@H]1C5.CN1CC[C@]23c4c5ccc(O)c4O[C@H]2[C@@H](O)C=C[C@H]3[C@H]1C5.O=S(=O)(O)O` came in with a 50% effective dose (ED50) in the series listed under Mus musculus [1] of 0.36 mg/kg.

With `Br.CN1CCC2(CC1)C(=O)c1ccccc1Oc1ccccc12`, it took a dose of 5.2 mg/kg to reach the 50% effect level in the series filed under Mus musculus [1] (ED50). The same compound gave an Activity in the series on Mus musculus [2] of 13%.

Regarding `Br.CN1CCC2(CC1)C(=O)c1cc(F)ccc1Oc1ccccc12`, the ED50 turned out to be 1.9 mg/kg in the series listed under Mus musculus [1] and 2 mg/kg in the series on Mus musculus [3]. Also, the figures for the “Ratio ED50” value with Mus musculus [4], in the series on Mus musculus [5] and in the series on Mus musculus [6] were 10, 1 and 2, respectively. In the series with Mus musculus [2], the Activity was found to be 30%.

In the case of `Br.CN1CCC2(CC1)C(=O)c1cc(Cl)ccc1Oc1ccccc12`, the ED50 in the series filed under Mus musculus [1] stood at 3.5 mg/kg; in the series on Mus musculus [3] it was 5.2 mg/kg; with Mus musculus [7] it was 13.2 mg/kg. Moreover, in the series with Mus musculus [5], the “Ratio ED50” value is 1.5.

Take `Br.O=C1c2ccccc2Oc2ccccc2C12CCNCC2`: the ED50 in the series filed under Mus musculus [1] turned out to be 1.7 mg/kg; with Mus musculus [3], 7.5 mg/kg. The “Ratio ED50” value in the series with Mus musculus [5] came to 4.5. The Activity in the series with Mus musculus [2] stood at 60%.

Consider `Cl.O=C1c2cc(F)ccc2Oc2ccccc2C12CCNCC2`, for which the results for the median effective dose (ED50) in the series listed under Mus musculus [1], in the series on Mus musculus [3] and in the series with Mus musculus [8] were 1.6 mg/kg, 2.2 mg/kg and 51.4 mg/kg, respectively. Moreover, the “Ratio ED50” value is reported as 10 with Mus musculus [4], 1 in the series on Mus musculus [5] and 2 in the series with Mus musculus [6]. This compound showed an Activity in the series with Mus musculus [2] of 75%. Further, the selectivity ratio in series [9] came to 17.6.

For `Br.O=C1c2cc(Cl)ccc2Oc2ccccc2C12CCNCC2`, the ED50 amounted to 3.7 mg/kg in the series filed under Mus musculus [1], 7.7 mg/kg in the series with Mus musculus [3] and 12 mg/kg in the series with Mus musculus [7]. Moreover, the “Ratio ED50” value with Mus musculus [5] is given as 2.

Turning to `Br.O=C1c2ccccc2Oc2ccccc2C12CCN(CC1CC1)CC2`, the ED50 in the series listed under Mus musculus [1] was 6 mg/kg. Moreover, in the series on Mus musculus [10], the inhibition in vivo at 25 mg/kg is 59%.

`Br.O=C1c2cc(Cl)ccc2Oc2ccccc2C12CCN(CC1CC1)CC2` showed an Activity with Mus musculus [2] of 0%. In the series on Mus musculus [11], the inhibition in vivo at 25 mg/kg was found to be 31%.

The compound `Br.O=C1c2ccccc2Oc2ccccc2C12CCN(CCc1ccccc1)CC2` yielded an ED50 in the series listed under Mus musculus [1] of 21 mg/kg. In the series with Mus musculus [2], this compound yielded an Activity of 40%.

In the series with Mus musculus [2], `O=C1c2cc(Cl)ccc2Oc2ccccc2C12CCN(CCc1ccccc1)CC2` yielded an Activity of 0%. Besides, the inhibition in vivo at 25 mg/kg in the series with Mus musculus [11] is 30%.

The compound `Br.C#CCN1CCC2(CC1)C(=O)c1ccccc1Oc1ccccc12` returned an Activity in the series with Mus musculus [2] of 20%. Besides, the inhibition in vivo at 25 mg/kg with Mus musculus [11] was found to be 57%.

Turning to `C#CCN1CCC2(CC1)C(=O)c1cc(Cl)ccc1Oc1ccccc12`, the Activity in the series with Mus musculus [2] amounted to 10%. Also, the inhibition in vivo at 25 mg/kg with Mus musculus [11] stood at 32%.

Compound `Br.O=C1c2ccccc2Oc2ccccc2C12CCN(CCO)CC2` came in with an ED50 in the series filed under Mus musculus [1] of 2.8 mg/kg. Moreover, the Activity with Mus musculus [2] is given as 40%.

In the case of `Br.O=C1c2cc(Cl)ccc2Oc2ccccc2C12CCN(CCO)CC2`, the 50% effective dose (ED50) in the series filed under Mus musculus [1] worked out at 7 mg/kg. Also, in the series on Mus musculus [2], the Activity was 30%.

`Br.O=C(CCCN1CCC2(CC1)C(=O)c1ccccc1Oc1ccccc12)c1ccc(F)cc1`: the inhibition in vivo at 5 mg/kg in the series on Mus musculus [12] stood at 67%. The compound further registered an Activity with Mus musculus [2] of 60%.

As to `Br.O=C(CCCN1CCC2(CC1)C(=O)c1cc(Cl)ccc1Oc1ccccc12)c1ccc(F)cc1`, the Activity with Mus musculus [2] worked out at 20%. Moreover, the inhibition in vivo at 25 mg/kg in the series with Mus musculus [11] came out at 49%.

On to `Br.O=C1c2ccccc2Oc2ccccc2C12CCN(CCCOc1ccccc1)CC2`, for which the Activity with Mus musculus [2] is reported as 20%. In addition, in the series on Mus musculus [11], the inhibition in vivo at 25 mg/kg was determined as 55%.

Regarding `O=C1c2cc(Cl)ccc2Oc2ccccc2C12CCN(CCCOc1ccccc1)CC2`, the Activity in the series on Mus musculus [2] came out at 0%. The inhibition in vivo at 25 mg/kg in the series with Mus musculus [11] amounted to 54%.

Take `CC(C)=CCN1CCC2(CC1)C(=O)c1cc(Cl)ccc1Oc1ccccc12`: in the series on Mus musculus [11], the inhibition in vivo at 25 mg/kg amounted to 42%.

For the compound `Br.C=CCN1CCC2(CC1)C(=O)c1cc(Cl)ccc1Oc1ccccc12`, in the series with Mus musculus [2], the Activity is reported as 10%. The inhibition in vivo at 25 mg/kg in the series on Mus musculus [11] was 37%.

On to `Br.CCN1CCC2(CC1)C(=O)c1cc(Cl)ccc1Oc1ccccc12`, for which the Activity in the series with Mus musculus [2] is on record as 0%. Further, the inhibition in vivo at 25 mg/kg in the series on Mus musculus [11] was found to be 67%.

Turning to `Br.CCCN1CCC2(CC1)C(=O)c1cc(Cl)ccc1Oc1ccccc12`, the Activity with Mus musculus [2] was determined as 10%. Also, the inhibition in vivo at 25 mg/kg with Mus musculus [11] was 22%.

For the compound `CC(C)=CCN1CC[C@]2(C)c3cc(O)ccc3C[C@H]1[C@H]2C` [(+)-PENTAZOCINE], the 50% effective dose (ED50) in the series filed under Mus musculus [1] amounted to 2.4 mg/kg.

For the compound `CCC(=O)O[C@](Cc1ccccc1)(c1ccccc1)[C@H](C)CN(C)C` [PROPOXYPHENE], the figures for the ED50 in the series filed under Mus musculus [1] and with Mus musculus [3] were 3.9 mg/kg and 24.6 mg/kg, respectively. Further, the “Ratio ED50” value in the series with Mus musculus [5] is 6.3.
